hERG protect – hERG (human) protection from proarrhythmic block. Q12809. CHO-hERG, FluxOR thallium flux, dofetilide IC70 present. activation (rescue from dofetilide block), less the hit threshold, % at 10 µM. 310,000 compounds, 0.51% hits. AID 1511;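 active = activation above the mean of controls blocked by dofetilide plus 5 SD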;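 also: thallium influx through hERG after potassium depolarization seen as dye fluorescence rise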
KCNK3 block – human KCNK3 channel inhibition, primary screen; O14649; CHO-KCNK3 thallium flux, FluxOR fluorescence; active compounds read low; 340,000 compounds, 0.84% hits; B-score at 10 µM;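 active = B-score under library mean minus 4 SD, starting fluorescence ratio at most library mean plus 5 SD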;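 also: more negative B-score means stronger inhibition of thallium flux through KCNK3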
KCNK9 block – blocks the human KCNK9 two-pore domain potassium channel | Q9NPC2 | HEK293 KCNK9, FluxOR thallium flux fluorescence; active compounds read low | B-score at 10 µM | 310,000 compounds, 1.2% hits | AID 488922;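 active = ratio B-score over 3 SD below the library mean, with starting fluorescence within 5 SD of its mean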;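 also: negative B-score means less thallium flux so channel inhibition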
KCNQ1 act – potentiators or activators of human KCNQ1 potassium channel | P51787 | CHO-K1 KCNQ1, thallium flux FluxOR fluorescence; active compounds read high | B-score at 10 µM | 310,000 compounds, 0.35% hits | AID 2648;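 active = fluorescence ratio B-score, a plate-corrected score, at least three library SD, with initial intensity B-score within 5 SD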
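Assay system: stable KCNQ1 CHO-K1 line; medium: assay buffer, equal DMSO in all wells; timing: 90 min dye loading and 20 min compound exposure, both at room temperature; technique: kinetic FluxOR thallium fluorescence, 10-s 1-Hz baseline, 110-s post-stimulus read; read-out basis: B score of baseline-normalized fluorescence ratio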
KCNQ1 inh – human KCNQ1 channel inhibition | 310,000 compounds, 1.3% hits | CHO-K1 KCNQ1, FluxOR thallium flux fluorescence; active compounds read high | P51787 | AID 2642 | B-score at 10 µM;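 active = compounds whose thallium flux B-score, printed positive for inhibition, exceeds three library SD while starting fluorescence stays within three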;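 also: channel opened by potassium depolarization with thallium stimulus after 20 min compound exposure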
Cl transport mod – KCC2 (human) Cl- transport modulation; 190,000 compounds, 2.2% hits; B-score of Tl+ flux slope (higher = more flux/activation; lower = inhibition) at 10 µM; AID 1456; KCC2 cells, thallium flux FluoZin-2 fluorescence;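 active = thallium flux slope and its plate-corrected score both differing from the plate sample mean at a set confidence after two filtering rounds, in either direction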;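 also: slope of fluorescence scaled to starting intensity during 10 to 20 s after thallium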
KCNK3 inh conf – confirmation of human KCNK3 two-pore domain potassium channel inhibitors | shares compounds with KCNK3 block | CHO-KCNK3 thallium flux, FluxOR fluorescence; 0% buffer, 100% carvedilol maximal block | ratio percent of control, % at 10 µM | 2,400 compounds, 99% hits;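 active = ratio percent of control, averaged over triplicates, above buffer control mean plus 5 SD, cut at about 64% in these data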;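 also: ratio is the fluorescence rise from min to max over baseline after thallium stimulus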
KCNK3 noninduced – KCNK3 inhibitor counter-screen hit in non-induced cells | 2,400 compounds, 40% hits | thallium flux ratio (lower = more inhibition) at 10 µM | non-induced KCNK3 parental cells, FluxOR thallium flux; active compounds read low | shares compounds with KCNK3 block;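 active = thallium flux ratio, averaged over three wells, more than 5 SD below the buffer control mean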;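 also: host cells are CHO cells without KCNK3 induction; ratio is peak minus trough fluorescence over baseline then normalized to buffer controls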
* marks the source's active call; other numbers are inactive results; i = inactive; / = no result given. An excerpt weighted towards active compounds, which were near 4.1% of everything screened.

SMILES	hERG protect	KCNK3 block	KCNK9 block	KCNQ1 act	KCNQ1 inh	Cl transport mod	KCNK3 inh conf	KCNK3 noninduced
OCc1c(OCc2cccc(F)c2)ccc2ccccc12	-7	-9.5*	i	i	i	/	97*	i
NN=C1c2ccccc2-c2ccc(N)cc21	/	i	/	/	/	/	/	/
Cc1oc(-c2cccc(Cl)c2)nc1CN1CCCC(C(=O)NC(C)c2ccc3c(c2)OCCO3)C1 (stereo not drawn)	-14	-11*	i	i	i	/	127*	0.12*
Cc1ccc(S(=O)(=O)N2CCN(Cc3csc(C)n3)CC2)cc1	-6	i	i	i	i	/	/	/
C=CCOc1ccc(C2C(C(=O)c3cccs3)=C(O)C(=O)N2c2nnc(C)s2)cc1 (stereo not drawn)	-32	i	i	i	i	0.51	/	/
O=C(O)CN=C1NC2(CCCCC2)Cc2ccccc21	-7	i	i	i	i	-0.51	/	/
Cc1cccc2c(=O)c(Br)c(C)n(Cc3ccccc3)c12	-12	-8.9*	-7.8*	i	i	1.3	105*	i
COc1ccc(C2C(C#N)=C(N)Oc3cc(O)ccc32)cc1Cl (stereo not drawn)	-16	-9*	i	i	6*	/	110*	0.15*
COc1ccc(/C=C/C(=O)c2ccc([N+](=O)[O-])o2)cc1	-12	-11*	i	i	i	/	99*	i
N#Cc1ccc(-c2cn3c(n2)SCC3)cc1	-2	i	i	i	i	/	/	/
Cc1ccc(C(=O)Nc2ccccc2N2CCCC2)s1	/	i	/	/	/	/	/	/
O=C(Nc1ccc2c(c1)N(S(=O)(=O)c1cccs1)CCC2)c1c(F)cccc1F	-14	-8.7*	i	i	i	/	101*	i
COc1ccc(C(C(=O)NC2CCCC2)N(Cc2ccccc2)C(=O)c2nsc(Cl)c2Cl)cc1 (stereo not drawn)	-7	i	i	i	i	-0.45	/	/
CCN(c1ccc(OC)cc1)S(=O)(=O)c1ccc(-c2cc(C)no2)s1	0	-12*	i	i	i	/	119*	i
CN(C)c1ccc(/C=C(\NC(=O)c2ccccc2)C(=O)NCCN2CCOCC2)cc1	-7	i	i	i	i	/	/	/
Cc1cccc(NC(=O)CSCC(=O)Nc2ccccc2N2CCCC2)c1	-14	-9.6*	i	i	i	/	87*	i
CCOC(=O)C1=C(COC(=O)C2CC(=O)N(CCc3ccccc3)C2)NC(=O)NC1C (stereo not drawn)	/	i	/	/	/	/	/	/
Fc1ccc(Br)cc1/C=N/N1CCN(c2ccccc2)CC1	-4	-9.3*	i	i	i	/	96*	i
COc1ccccc1-c1c(C)oc2c(CN3CCN(CCO)CC3)c(O)ccc2c1=O	-11	-20*	i	i	i	0.25	59*	i
CC(C)c1ccc(NC(=S)Nc2cccc3ccccc23)cc1	-8	-8.9*	i	i	i	/	105*	i
CC(=O)/C(=N/Nc1ccc([N+](=O)[O-])cc1)N1CCCc2ccccc21	-1	i	i	i	i	0.33	/	/
